In ChEMBL document CHEMBL1135929, “Investigation of potential bioisosteric replacements for the carboxyl groups of peptidomimetic inhibitors of protein tyrosine phosphatase 1B: identification of a tetrazole-containing inhibitor with cellular activity” (J Med Chem, 2002):

Experiments:
[1] = biological target: T1, Tyrosine-protein phosphatase non-receptor type 1 (Homo sapiens) (UniProt P18031); assay: Percent inhibition against Protein-tyrosine phosphatase 1B at a 100 uM concentration
T1 sequence (whole entry): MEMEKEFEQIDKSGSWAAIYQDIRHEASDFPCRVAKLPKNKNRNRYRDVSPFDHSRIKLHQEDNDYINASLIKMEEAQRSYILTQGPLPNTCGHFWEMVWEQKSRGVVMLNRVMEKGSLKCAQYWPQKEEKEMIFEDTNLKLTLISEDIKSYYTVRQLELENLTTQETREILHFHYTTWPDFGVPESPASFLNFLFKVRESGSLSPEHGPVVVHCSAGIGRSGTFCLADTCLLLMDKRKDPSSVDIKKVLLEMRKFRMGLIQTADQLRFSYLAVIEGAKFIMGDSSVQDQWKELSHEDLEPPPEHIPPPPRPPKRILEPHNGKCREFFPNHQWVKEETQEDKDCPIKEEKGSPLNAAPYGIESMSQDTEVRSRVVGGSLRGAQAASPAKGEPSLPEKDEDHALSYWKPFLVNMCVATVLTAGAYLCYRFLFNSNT
In short: (§1)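 PTP1B inhibition was read as pNPP hydrolysis, with compound at a single fixed concentration and activity given as % inhibition. Some entries were measured on PTP1, the rat homologue of PTP1B.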

[2] = biological target: T1, Tyrosine-protein phosphatase non-receptor type 1 (Homo sapiens); assay: Percent inhibition against Protein-tyrosine phosphatase 1B at a 10 uM concentration
[3] = biological target: T1, Tyrosine-protein phosphatase non-receptor type 1 (Homo sapiens); assay: Percent inhibition against Protein-tyrosine phosphatase 1B at a 1 uM concentration
[4] = biological target: Receptor-type tyrosine-protein phosphatase F (Homo sapiens) (UniProt P10586); assay: Percent inhibition against Protein-tyrosine phosphatase Lar at 100 uM
In short: (§2)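 For specificity screening, recombinant purified LAR and SHP-2 were each tested with compound at 100 µM, reported as % inhibition.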

[5] = biological target: T2, Tyrosine-protein phosphatase non-receptor type 11 (Homo sapiens) (UniProt Q06124); assay: Percent inhibition against Tyrosine phosphatase SHP2 at 100 uM; in short: as §2
T2 sequence (whole entry): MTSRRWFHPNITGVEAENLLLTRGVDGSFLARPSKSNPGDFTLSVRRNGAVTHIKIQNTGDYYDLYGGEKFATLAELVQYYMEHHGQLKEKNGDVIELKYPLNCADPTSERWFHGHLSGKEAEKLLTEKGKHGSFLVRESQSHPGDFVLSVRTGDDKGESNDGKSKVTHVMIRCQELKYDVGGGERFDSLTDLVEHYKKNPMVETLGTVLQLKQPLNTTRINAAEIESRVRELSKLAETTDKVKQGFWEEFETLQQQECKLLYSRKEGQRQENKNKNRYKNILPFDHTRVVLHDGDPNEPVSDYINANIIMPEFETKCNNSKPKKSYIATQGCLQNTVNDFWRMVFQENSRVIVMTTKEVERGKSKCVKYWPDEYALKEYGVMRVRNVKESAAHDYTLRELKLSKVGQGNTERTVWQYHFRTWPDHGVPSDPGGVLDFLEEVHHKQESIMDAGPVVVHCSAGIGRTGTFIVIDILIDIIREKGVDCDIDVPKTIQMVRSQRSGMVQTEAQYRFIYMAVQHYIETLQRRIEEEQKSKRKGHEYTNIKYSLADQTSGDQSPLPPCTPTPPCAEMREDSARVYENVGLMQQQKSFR

Rattus norvegicus [6] = species: Rattus norvegicus; assay: Effect on basal uptake without insulin into intact cells (L6 myocytes), to that of control cells; assay type: functional, cell-based
[7] = biological target: T3, Tyrosine-protein phosphatase non-receptor type 1 (Homo sapiens, UniProt P18031); assay: Inhibitory constant against Protein-tyrosine phosphatase 1B
T3 sequence (P18031 whole entry): T1 sequence (whole entry)
In short: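 Competitive inhibition of PTP1B was measured with pNPP as substrate. V vs S data were collected at various inhibitor concentrations, and Ki was computed by the Cornish-Bowden direct linear method.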

Rattus norvegicus [8] = species: Rattus norvegicus; assay: Effect of compound (100 µM) on insulin (10 nM)-stimulated 2-deoxyglucose (2-DOG) uptake into L6 myocytes
[9] = biological target: T3, Tyrosine-protein phosphatase non-receptor type 1; assay: Inhibition constant of compound against Protein-tyrosine phosphatase 1B
[10] = biological target: Receptor-type tyrosine-protein phosphatase F (Homo sapiens) (UniProt P10586); assay: Percent inhibition of compound against Protein-tyrosine phosphatase Lar at 100 uM; in short: as §2
[11] = biological target: T4, Tyrosine-protein phosphatase non-receptor type 1 (Rattus norvegicus) (UniProt P20417); assay: Percent inhibition of compound against Protein-tyrosine phosphatase 1B at a 100 uM concentration; in short: as §1
T4 sequence (whole entry): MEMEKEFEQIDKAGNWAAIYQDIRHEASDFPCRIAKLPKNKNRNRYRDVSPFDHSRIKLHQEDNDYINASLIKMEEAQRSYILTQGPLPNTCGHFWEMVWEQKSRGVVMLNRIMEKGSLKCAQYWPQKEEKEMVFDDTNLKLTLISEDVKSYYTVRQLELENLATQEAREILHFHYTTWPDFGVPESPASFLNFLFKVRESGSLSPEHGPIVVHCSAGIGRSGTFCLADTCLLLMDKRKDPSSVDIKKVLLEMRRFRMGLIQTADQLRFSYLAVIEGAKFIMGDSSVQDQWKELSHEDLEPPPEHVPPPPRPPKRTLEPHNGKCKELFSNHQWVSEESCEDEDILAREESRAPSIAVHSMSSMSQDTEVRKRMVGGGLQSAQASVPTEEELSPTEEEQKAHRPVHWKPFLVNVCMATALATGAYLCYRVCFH

[12] = biological target: Tyrosine-protein phosphatase non-receptor type 11 (SHP-2) (Homo sapiens) (UniProt Q06124); assay: Percent inhibition of compound against Tyrosine phosphatase SHP2 at 100 uM

Chain of Receptor-type tyrosine-protein phosphatase F (Homo sapiens) (P10586 whole entry): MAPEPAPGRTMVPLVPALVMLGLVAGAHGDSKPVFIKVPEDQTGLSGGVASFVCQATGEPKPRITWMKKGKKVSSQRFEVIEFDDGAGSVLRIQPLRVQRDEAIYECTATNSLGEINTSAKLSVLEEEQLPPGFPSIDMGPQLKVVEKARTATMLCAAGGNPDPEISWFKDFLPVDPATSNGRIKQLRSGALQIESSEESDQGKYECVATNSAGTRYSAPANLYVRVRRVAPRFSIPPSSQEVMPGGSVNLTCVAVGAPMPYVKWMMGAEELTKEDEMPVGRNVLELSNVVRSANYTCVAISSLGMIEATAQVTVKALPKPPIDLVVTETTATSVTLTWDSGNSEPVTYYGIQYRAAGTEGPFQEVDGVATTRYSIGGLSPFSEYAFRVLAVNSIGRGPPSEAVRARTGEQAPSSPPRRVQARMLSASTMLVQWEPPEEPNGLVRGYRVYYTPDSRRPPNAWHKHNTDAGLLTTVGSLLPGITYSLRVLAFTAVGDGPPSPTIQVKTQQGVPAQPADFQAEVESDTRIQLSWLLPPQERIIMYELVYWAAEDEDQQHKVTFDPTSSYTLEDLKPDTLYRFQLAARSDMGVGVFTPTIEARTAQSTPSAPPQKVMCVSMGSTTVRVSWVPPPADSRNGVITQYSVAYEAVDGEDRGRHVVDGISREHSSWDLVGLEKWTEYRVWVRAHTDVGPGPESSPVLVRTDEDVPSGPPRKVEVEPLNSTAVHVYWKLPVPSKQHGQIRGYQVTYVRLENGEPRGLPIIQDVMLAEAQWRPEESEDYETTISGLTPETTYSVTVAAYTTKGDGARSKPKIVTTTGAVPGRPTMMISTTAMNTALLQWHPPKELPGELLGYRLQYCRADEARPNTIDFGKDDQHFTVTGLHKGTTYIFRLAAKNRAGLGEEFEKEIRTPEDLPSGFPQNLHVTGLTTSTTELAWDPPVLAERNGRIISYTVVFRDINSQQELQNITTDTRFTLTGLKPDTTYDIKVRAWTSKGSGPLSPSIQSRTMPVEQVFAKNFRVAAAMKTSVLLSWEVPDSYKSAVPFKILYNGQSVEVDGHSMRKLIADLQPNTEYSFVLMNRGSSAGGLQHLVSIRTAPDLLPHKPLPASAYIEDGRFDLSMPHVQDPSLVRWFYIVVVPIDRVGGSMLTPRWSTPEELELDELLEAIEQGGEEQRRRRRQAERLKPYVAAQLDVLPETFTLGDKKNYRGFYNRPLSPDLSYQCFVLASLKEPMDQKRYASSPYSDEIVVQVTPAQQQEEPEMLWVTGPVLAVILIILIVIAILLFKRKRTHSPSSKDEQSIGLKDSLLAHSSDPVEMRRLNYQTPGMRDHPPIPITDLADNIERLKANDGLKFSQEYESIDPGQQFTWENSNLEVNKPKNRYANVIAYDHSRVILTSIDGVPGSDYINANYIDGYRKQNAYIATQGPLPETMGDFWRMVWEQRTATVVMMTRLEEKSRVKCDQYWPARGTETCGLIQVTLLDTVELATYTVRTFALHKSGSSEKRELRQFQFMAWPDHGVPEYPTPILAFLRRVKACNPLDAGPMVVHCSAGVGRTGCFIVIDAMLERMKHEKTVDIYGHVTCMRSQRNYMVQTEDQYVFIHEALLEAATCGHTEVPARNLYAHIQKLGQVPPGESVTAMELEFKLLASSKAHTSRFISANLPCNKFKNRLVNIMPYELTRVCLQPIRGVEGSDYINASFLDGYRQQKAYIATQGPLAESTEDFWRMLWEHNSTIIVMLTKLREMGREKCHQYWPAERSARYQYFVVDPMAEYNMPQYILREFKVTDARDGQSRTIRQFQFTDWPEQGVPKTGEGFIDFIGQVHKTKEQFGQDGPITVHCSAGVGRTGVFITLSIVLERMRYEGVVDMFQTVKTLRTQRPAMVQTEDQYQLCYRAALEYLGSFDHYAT

CCCCCNC(=O)[C@H](Cc1ccc(OCC(=O)O)c(C(=O)OC)c1)NC(=O)[C@H](Cc1ccccc1)NC(=O)OC(C)(C)C
inhibition [1]: 4%
inhibition [2]: 2%
inhibition [3]: 3%
inhibition [4]: 0%
inhibition [5]: 0%

CCCCCNC(=O)C(Cc1ccc2c(c1)OCCOC2=O)NC(=O)CCC(=O)O (stereo unspecified)
inhibition [1]: 1%
inhibition [4]: 0%
inhibition [5]: 0%

CCCCCNC(=O)C(Cc1ccc(OCCO)c(C(=O)O)c1)NC(=O)CCC(=O)O (stereo unspecified)
inhibition [1]: 4%
inhibition [4]: 0%
inhibition [5]: 0%

CCCCCNC(=O)C(Cc1ccc(OCC(=O)O)c(C#N)c1)NC(=O)CCC(=O)O (stereo unspecified)
inhibition [1]: 4%
inhibition [4]: 0%
inhibition [5]: 0%

CCCCCNC(=O)[C@H](Cc1ccc(OCC(=O)O)c(C#CC(=O)O)c1)NC(=O)[C@H](Cc1ccccc1)NC(=O)OC(C)(C)C
inhibition [1]: 16%
inhibition [2]: 3%
inhibition [3]: 1%
inhibition [4]: 1%
inhibition [5]: 1%

CCCCCNC(=O)[C@H](Cc1ccc(OCC(=O)O)c(-c2nn[nH]n2)c1)NC(=O)[C@H](Cc1ccccc1)NC(=O)OC(C)(C)C
Uptake (Rattus norvegicus [6]): 99%
inhibition [1]: 97%
inhibition [2]: 77%
inhibition [3]: 27%
Ki [7]: 2000 nM
inhibition [4]: 0%
inhibition [5]: 1%
Uptake (Rattus norvegicus [8]): 147%

CCCCCNC(=O)[C@H](Cc1ccc(OCC(=O)O)c(C(=O)NO)c1)NC(=O)[C@H](Cc1ccccc1)NC(=O)OC(C)(C)C
inhibition [1]: 54%
inhibition [2]: 13%
inhibition [3]: 5%
inhibition [4]: 3%
inhibition [5]: 6%

CCCCCNC(=O)C(Cc1ccc(OCC(=O)O)c(C(=O)O)c1)NC(=O)CCC(=O)O (stereo unspecified)
inhibition [4]: 0%
inhibition [5]: 5%
Ki [9]: 6.5 µM

CCCCCNC(=O)[C@H](Cc1ccc(OCC(N)=O)c(C(=O)O)c1)NC(=O)[C@H](Cc1ccccc1)NC(=O)OC(C)(C)C
inhibition [1]: 0%
inhibition [2]: 0%
inhibition [3]: 0%
inhibition [4]: 0%
inhibition [5]: 0%

CCCCCNC(=O)[C@H](Cc1ccc(OCC(=O)O)c(CCC(=O)O)c1)NC(=O)[C@H](Cc1ccccc1)NC(=O)OC(C)(C)C
inhibition [1]: 18%
inhibition [2]: 4%
inhibition [3]: 3%
inhibition [4]: 13%
inhibition [5]: 1%

CCCCCNC(=O)C(Cc1ccc(OCC#N)c(C(=O)O)c1)NC(=O)CCC(=O)O (stereo unspecified)
inhibition [1]: 3%
inhibition [4]: 0%
inhibition [5]: 0%

CCCCCNC(=O)[C@H](Cc1ccc(OCC(=O)O)c(-c2cc(O)no2)c1)NC(=O)[C@H](Cc1ccccc1)NC(=O)OC(C)(C)C
inhibition [1]: 9%
inhibition [2]: 1%
inhibition [3]: 1%
inhibition [4]: 0%

CCCCCNC(=O)[C@H](Cc1ccc(OCC(=O)OC)c(C(=O)O)c1)NC(=O)[C@H](Cc1ccccc1)NC(=O)OC(C)(C)C
inhibition [1]: 25%
inhibition [2]: 5%
inhibition [3]: 3%
inhibition [4]: 0%
inhibition [5]: 0%

CCCCCNC(=O)[C@H](Cc1ccc(OCc2nn[nH]n2)c(C(=O)O)c1)NC(=O)[C@H](Cc1ccccc1)NC(=O)OC(C)(C)C
inhibition [1]: 17%
inhibition [2]: 3%
inhibition [3]: 1%
inhibition [4]: 0%
inhibition [5]: 5%

CCCCCNC(=O)C(Cc1ccc(OCC(=O)O)c(C(C)=O)c1)NC(=O)CCC(=O)O (stereo unspecified)
inhibition [10]: -2%
inhibition [11]: 8%
inhibition [12]: 1%

CCCCCNC(=O)[C@H](Cc1ccc(OCC(=O)NO)c(C(=O)O)c1)NC(=O)[C@H](Cc1ccccc1)NC(=O)OC(C)(C)C
inhibition [1]: 30%
inhibition [2]: 8%
inhibition [3]: 6%
inhibition [4]: 1%
inhibition [5]: 4%

CCCCCNC(=O)[C@H](Cc1ccc(OCC(=O)O)c(C(=O)O)c1)NC(=O)[C@H](Cc1ccccc1)NC(=O)OC(C)(C)C
inhibition [1]: 97%
inhibition [2]: 78%
inhibition [3]: 30%
Ki [7]: 2000 nM
inhibition [4]: 0%
inhibition [5]: 2%
